Source: ChEMBL document CHEMBL4145683, “Total Synthesis and Structure-Activity Relationships Study of Odilorhabdins, a New Class of Peptides Showing Potent Antibacterial Activity” (J Med Chem, 2018)
Converted amounts (≈) assume the structure as drawn. Non-standard residues stand in square brackets, D forms with d. Residues, ends and D or L forms follow the SMILES beside them. *: point of attachment. Dab(3S-OH) = NC[C@H](O)[C@H](N)C(=O)O; ΔZArg = N=C(N)NCC/C=C(\N)C(=O)O; aThr = C[C@H](O)[C@H](N)C(=O)O; dOrn = NCCC[C@@H](N)C(=O)O; NH(CH2)4NH2 = NCCCCN*

How the values were obtained:
Klebsiella pneumoniae [1] = assay: Antimicrobial activity against Klebsiella pneumoniae ATCC BAA-1904 by broth microdilution method; assay type: functional
Procedure, shortened: (§1)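 Broth microdilution MIC per CLSI M07-A10, with inoculum prepared by direct colony suspension. Reference strains were from ATCC and NCTC.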

Klebsiella pneumoniae [2] = assay: Antimicrobial activity against Klebsiella pneumoniae NCTC 13439 by broth microdilution method; assay type: functional; procedure, shortened: as §1
Klebsiella pneumoniae [3] = assay: Antimicrobial activity against Klebsiella pneumoniae ATCC BAA-1905 by broth microdilution method; assay type: functional; procedure, shortened: as §1
Klebsiella pneumoniae [4] = assay: Antimicrobial activity against Klebsiella pneumoniae ATCC BAA-2146 by broth microdilution method; assay type: functional; procedure, shortened: as §1
Klebsiella pneumoniae [5] = assay: Antimicrobial activity against Klebsiella pneumoniae ATCC BAA-2473 by broth microdilution method; assay type: functional; procedure, shortened: as §1
Klebsiella pneumoniae [6] = assay: Antimicrobial activity against Klebsiella pneumoniae NCTC 13442 by broth microdilution method; assay type: functional
Procedure, shortened: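 CLSI broth microdilution with direct colony suspension inoculum, per CLSI M07-A10. Reference strain taken from the NCTC collection.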

Klebsiella pneumoniae [7] = assay: Antimicrobial activity against Klebsiella pneumoniae ATCC 43816 by broth microdilution method; assay type: functional; conditions: Klebsiella pneumoniae, ATCC 43816; read-out: MIC; procedure, shortened: as §1
Escherichia coli [8] = assay: Antimicrobial activity against Escherichia coli ATCC BAA-2452 by broth microdilution method; assay type: functional; procedure, shortened: as §1
Klebsiella pneumoniae [9] = assay: Antimicrobial activity against Klebsiella pneumoniae ATCC BAA-2472 by broth microdilution method; assay type: functional; procedure, shortened: as §1
Klebsiella pneumoniae [10] = assay: Antimicrobial activity against Klebsiella pneumoniae NCTC 13443 by broth microdilution method; assay type: functional; procedure, shortened: as §1
Escherichia coli [11] = assay: Antimicrobial activity against Escherichia coli ATCC BAA-2469 by broth microdilution method; assay type: functional; procedure, shortened: as §1
Escherichia coli [12] = assay: Antimicrobial activity against Escherichia coli ATCC BAA-2340 by broth microdilution method; assay type: functional; procedure, shortened: as §1
Escherichia coli [13] = assay: microbe, parasite or virus in culture; conditions: ATCC 25922
Enterobacter cloacae = assay: Antimicrobial activity against Enterobacter cloacae ATCC BAA-2468 by broth microdilution method; assay type: functional
Klebsiella pneumoniae [14] = assay: Antimicrobial activity against Klebsiella pneumoniae NCTC 13438 by broth microdilution method; assay type: functional; procedure, shortened: as §1
Klebsiella pneumoniae [15] = assay: Antimicrobial activity against Klebsiella pneumoniae ATCC 13883 by broth microdilution method; assay type: functional; procedure, shortened: as §1
Escherichia coli [16] = assay: Inhibition of bacterial protein synthesis in cell-free Escherichia coli incubated for 1 hr and measured for every 20 mins by bacterial cell-free transcription-translation assay; assay type: functional; conditions: Escherichia coli
Procedure, shortened: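 E. coli cell-free coupled transcription-translation used a GFP gene in pEXP5-CT as template, started with 1 μg plasmid in 50 μL reactions. Feed buffer was added at 30 min, with incubation at 30 °C. Fluorescence (ex 475/em 520 nm) was read every 20 min. IC50 was taken at 1 h after feed addition from a four-parameter log(inhibitor)–response fit. Duplicates.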

Structure (SMILES) | MIC (Klebsiella pneumoniae [7]) [µg/mL] | MIC (Escherichia coli [13]) [µg/mL] | IC50 (Escherichia coli [16]) [nM] | also measured
C[C@@H](O)[C@H]1C(=O)N2C(C(=O)O)=C(SCCNC=N)C[C@H]12 [IMIPENEM ANHYDROUS] | 1 (≈ 3.34 µM) | 0.5 (≈ 1.67 µM) | – | MIC (Klebsiella pneumoniae [1]): 64 µg/mL (≈ 214 µM); MIC (Klebsiella pneumoniae [2]): 64 µg/mL (≈ 214 µM); MIC (Klebsiella pneumoniae [3]): > 64 µg/mL; MIC (Klebsiella pneumoniae [4]): > 64 µg/mL; MIC (Klebsiella pneumoniae [5]): > 64 µg/mL; MIC (Klebsiella pneumoniae [6]): > 64 µg/mL; MIC (Escherichia coli [8]): > 64 µg/mL; MIC (Klebsiella pneumoniae [9]): > 64 µg/mL; MIC (Klebsiella pneumoniae [10]): > 64 µg/mL; MIC (Escherichia coli [11]): > 64 µg/mL; MIC (Escherichia coli [12]): 32 µg/mL (≈ 107 µM); MIC (Enterobacter cloacae): > 64 µg/mL; MIC (Klebsiella pneumoniae [14]): > 64 µg/mL; MIC (Klebsiella pneumoniae [15]): 2 µg/mL (≈ 6.68 µM)
C[C@H](NC(=O)[C@@H](CCCN)NC(=O)CNC(=O)[C@@H](NC(=O)[C@@H](NC(=O)[C@@H](N)CCCCN)[C@@H](O)CN)[C@@H](O)CN)C(=O)N[C@@H](Cc1cnc[nH]1)C(=O)N[C@@H](CCCCN)C(=O)N/C(=C\CCNC(=N)N)C(=O)N[C@@H](CCCCN)C(=O)NCCCCN (H-K[Dab(3S-OH)][Dab(3S-OH)]G[dOrn]AHK[ΔZArg]K-{NH(CH2)4NH2}) | 32 (≈ 25.8 µM) | 16 (≈ 12.9 µM) | 2410 | –
N=C(N)NCCC[C@H](NC(=O)[C@H](CCCCN)NC(=O)[C@H](Cc1cnc[nH]1)NC(=O)[C@@H]1CCCN1C(=O)[C@@H](CCCN)NC(=O)CNC(=O)[C@@H](NC(=O)[C@@H](NC(=O)[C@@H](N)CCCCN)[C@@H](O)CN)[C@@H](O)CN)C(=O)N[C@@H](CCCCN)C(=O)NCCCCN (H-K[Dab(3S-OH)][Dab(3S-OH)]G[dOrn]PHKRK-{NH(CH2)4NH2}) | 8 (≈ 6.32 µM) | 32 (≈ 25.3 µM) | 1530 | –
N=C(N)NCC/C=C(\NC(=O)[C@H](CCCCN)NC(=O)[C@H](Cc1cnc[nH]1)NC(=O)[C@@H]1CCCN1C(=O)[C@@H](CCCN)NC(=O)CNC(=O)[C@@H](NC(=O)[C@@H](NC(=O)[C@@H](N)CCCCN)[C@@H](O)CN)[C@@H](O)CN)C(=O)O (H-K[Dab(3S-OH)][Dab(3S-OH)]G[dOrn]PHK[ΔZArg]-OH) | 4 (≈ 3.75 µM) | 16 (≈ 15 µM) | 430 | –
CO/N=C(\C(=O)N[C@@H]1C(=O)N2C(C(=O)O)=C(CSc3nc(=O)c(O)nn3C)CS[C@H]12)c1csc(N)n1 [CEFTRIAXONE] | ≤ 0.125 | < 0.25 | – | MIC (Klebsiella pneumoniae [1]): > 64 µg/mL; MIC (Klebsiella pneumoniae [2]): > 64 µg/mL; MIC (Klebsiella pneumoniae [3]): > 64 µg/mL; MIC (Klebsiella pneumoniae [4]): > 64 µg/mL; MIC (Klebsiella pneumoniae [5]): > 64 µg/mL; MIC (Klebsiella pneumoniae [6]): 8 µg/mL (≈ 14.4 µM); MIC (Escherichia coli [8]): > 64 µg/mL; MIC (Klebsiella pneumoniae [9]): > 64 µg/mL; MIC (Klebsiella pneumoniae [10]): > 64 µg/mL; MIC (Escherichia coli [11]): > 64 µg/mL; MIC (Escherichia coli [12]): > 64 µg/mL; MIC (Enterobacter cloacae): > 64 µg/mL; MIC (Klebsiella pneumoniae [14]): > 64 µg/mL; MIC (Klebsiella pneumoniae [15]): < 0.25 µg/mL
C[C@H](NC(=O)/C(=C/CCNC(=N)N)NC(=O)[C@H](CCCCN)NC(=O)[C@H](Cc1cnc[nH]1)NC(=O)[C@@H]1CCCN1C(=O)[C@@H](CCCN)NC(=O)CNC(=O)[C@@H](NC(=O)[C@@H](NC(=O)[C@@H](N)CCCCN)[C@@H](O)CN)[C@@H](O)CN)C(=O)NCCCCN (H-K[Dab(3S-OH)][Dab(3S-OH)]G[dOrn]PHK[ΔZArg]A-{NH(CH2)4NH2}) | 8 (≈ 6.63 µM) | 8 (≈ 6.63 µM) | 1040 | –
C[C@H](NC(=O)[C@H](CCCCN)NC(=O)[C@H](Cc1cnc[nH]1)NC(=O)[C@@H]1CCCN1C(=O)[C@@H](CCCN)NC(=O)CNC(=O)[C@@H](NC(=O)[C@@H](NC(=O)[C@@H](N)CCCCN)[C@@H](O)CN)[C@@H](O)CN)C(=O)N[C@@H](CCCCN)C(=O)NCCCCN (H-K[Dab(3S-OH)][Dab(3S-OH)]G[dOrn]PHKAK-{NH(CH2)4NH2}) | 64 (≈ 54.2 µM) | > 64 | 2400 | –

Second part, led by results:

MIC (Klebsiella pneumoniae [7]) [µg/mL] | MIC (Escherichia coli [13]) [µg/mL] | IC50 (Escherichia coli [16]) [nM] | Structure (SMILES) | also measured
8 (≈ 6.4 µM) | 8 (≈ 6.4 µM) | 1000 | C[C@H](O)[C@H](NC(=O)[C@@H](NC(=O)[C@@H](N)CCCCN)[C@@H](O)CN)C(=O)NCC(=O)N[C@H](CCCN)C(=O)N1CCC[C@H]1C(=O)N[C@@H](Cc1cnc[nH]1)C(=O)N[C@@H](CCCCN)C(=O)N/C(=C\CCNC(=N)N)C(=O)N[C@@H](CCCCN)C(=O)NCCCCN (H-K[Dab(3S-OH)][aThr]G[dOrn]PHK[ΔZArg]K-{NH(CH2)4NH2}) | –
8 (≈ 6.64 µM) | 8 (≈ 6.64 µM) | 1060 | N=C(N)NCC/C=C(\NC(=O)[C@H](CCCCN)NC(=O)[C@H](Cc1cnc[nH]1)NC(=O)[C@@H]1CCCN1C(=O)[C@@H](CCCN)NC(=O)CNC(=O)CNC(=O)[C@@H](NC(=O)[C@@H](N)CCCCN)[C@@H](O)CN)C(=O)N[C@@H](CCCCN)C(=O)NCCCCN (H-K[Dab(3S-OH)]GG[dOrn]PHK[ΔZArg]K-{NH(CH2)4NH2}) | –
8 (≈ 6.63 µM) | 16 (≈ 13.3 µM) | 730 | C[C@H](N)C(=O)N[C@H](C(=O)N[C@H](C(=O)NCC(=O)N[C@H](CCCN)C(=O)N1CCC[C@H]1C(=O)N[C@@H](Cc1cnc[nH]1)C(=O)N[C@@H](CCCCN)C(=O)N/C(=C\CCNC(=N)N)C(=O)N[C@@H](CCCCN)C(=O)NCCCCN)[C@@H](O)CN)[C@@H](O)CN (H-A[Dab(3S-OH)][Dab(3S-OH)]G[dOrn]PHK[ΔZArg]K-{NH(CH2)4NH2}) | –
